Results reported in ChEMBL document CHEMBL2062488, “Exploration of diverse hinge-binding scaffolds for selective Aurora kinase inhibitors” (Bioorg Med Chem Lett, 2012).

How the values were obtained:
NCI-H1299 = assay: Cell cycle arrest in human NCI-H1299 assessed as induction of polyploidy after 48 hrs by Hoechst staining-based fluorescence microscopic analysis; format: functional; settings: NCI-H1299, 48 h
Outline: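 NCI-H1299 cells seeded at 4 K/well and left overnight to adhere. Compounds at varying concentrations added in duplicate wells, RPMI 1640 with 10% fetal calf serum, 37 °C for 48 h. Cells fixed in 3% formalin for 1 h, Hoechst-stained and imaged by high-content fluorescence microscopy (360/460 nm) for nuclear area. Polyploid (≥4N) cells had nuclear area >750. EC15 is the concentration giving 15% polyploid cells, from least-squares fit of log dose-response.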

Homo sapiens = species: Homo sapiens; assay: Selectivity ratio of IC50 for Aurora A kinase to IC50 for Aurora B kinase
Aurora kinase A [1] = molecular target: T1, Aurora kinase A (Homo sapiens, UniProt O14965); assay: Inhibition of Aurora A kinase by HTRF analysis in presence of 1 mM ATP
T1 sequence (O14965 whole entry): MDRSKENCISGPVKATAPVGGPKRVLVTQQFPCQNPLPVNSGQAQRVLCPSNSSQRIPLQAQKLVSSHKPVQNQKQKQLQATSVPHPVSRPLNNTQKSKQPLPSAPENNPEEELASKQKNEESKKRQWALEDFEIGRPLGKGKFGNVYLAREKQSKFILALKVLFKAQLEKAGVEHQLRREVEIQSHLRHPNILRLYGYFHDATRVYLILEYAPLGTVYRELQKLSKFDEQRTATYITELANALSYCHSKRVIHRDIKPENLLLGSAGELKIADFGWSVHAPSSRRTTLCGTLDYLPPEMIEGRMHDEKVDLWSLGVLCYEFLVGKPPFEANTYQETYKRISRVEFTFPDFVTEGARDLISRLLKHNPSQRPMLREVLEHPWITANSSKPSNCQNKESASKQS

Aurora kinase B [2] = molecular target: T2, Aurora kinase B (Homo sapiens, UniProt Q96GD4); assay: Inhibition of Aurora B kinase by HTRF analysis in presence of 1 mM ATP
[3] = Volume of distribution in mouse at 3 mg/kg, iv; format: ADME, organism-based; parameters: dose 3 mg/kg, route intravenous; settings: in vivo
[4] = Oral bioavailability in mouse at 10 mg/kg; format: ADME, organism-based; settings: in vivo
Mus musculus [5] = assay: AUC in mouse at 10 mg/kg, po; format: ADME, organism-based, Plasma; parameters: dose 10 mg/kg, route oral; settings: in vivo
Outline: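 Pyrrolotriazines were given by oral cassette dosing at 10 mpk, with several compounds in one cassette. Oral exposure is reported as AUC.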

[6] = Clearance in mouse at 3 mg/kg, iv; format: ADME, organism-based; parameters: dose 3 mg/kg, route intravenous; settings: in vivo
[7] = Distribution half life in mouse at 3 mg/kg, iv; format: ADME, organism-based; parameters: dose 3 mg/kg, route intravenous; settings: in vivo, read-out: alphat1/2 (converted)
Aurora kinase A [8] = molecular target: T1, Aurora kinase A; assay: Inhibition of Aurora A kinase in presence of 10 uM ATP
[9] = molecular target: T3, Calcium/calmodulin-dependent protein kinase type IV (Homo sapiens, UniProt Q16566); assay: Inhibition of Camk4 in presence of 10 uM ATP
T3 sequence (Q16566 whole entry): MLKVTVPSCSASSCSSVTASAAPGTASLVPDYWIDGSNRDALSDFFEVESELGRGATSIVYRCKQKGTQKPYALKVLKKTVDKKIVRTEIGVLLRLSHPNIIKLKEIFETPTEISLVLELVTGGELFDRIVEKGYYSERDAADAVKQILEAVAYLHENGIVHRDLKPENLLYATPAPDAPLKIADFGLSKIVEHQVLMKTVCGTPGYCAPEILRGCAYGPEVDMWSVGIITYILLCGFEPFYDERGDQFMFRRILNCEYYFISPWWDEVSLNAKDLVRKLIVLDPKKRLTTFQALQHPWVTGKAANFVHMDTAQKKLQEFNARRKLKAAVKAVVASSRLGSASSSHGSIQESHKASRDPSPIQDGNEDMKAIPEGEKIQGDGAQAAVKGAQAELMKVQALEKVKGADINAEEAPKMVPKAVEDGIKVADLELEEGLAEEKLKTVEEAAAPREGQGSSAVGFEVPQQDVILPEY

[10] = molecular target: Activin receptor type-1-like (Homo sapiens, UniProt P37023); assay: Inhibition of Alk1 in presence of 10 uM ATP
[11] = molecular target: T4, Serine/threonine-protein kinase PLK4 (Homo sapiens, UniProt O00444); assay: Inhibition of Plk4 in presence of 10 uM ATP
T4 sequence (O00444 whole entry): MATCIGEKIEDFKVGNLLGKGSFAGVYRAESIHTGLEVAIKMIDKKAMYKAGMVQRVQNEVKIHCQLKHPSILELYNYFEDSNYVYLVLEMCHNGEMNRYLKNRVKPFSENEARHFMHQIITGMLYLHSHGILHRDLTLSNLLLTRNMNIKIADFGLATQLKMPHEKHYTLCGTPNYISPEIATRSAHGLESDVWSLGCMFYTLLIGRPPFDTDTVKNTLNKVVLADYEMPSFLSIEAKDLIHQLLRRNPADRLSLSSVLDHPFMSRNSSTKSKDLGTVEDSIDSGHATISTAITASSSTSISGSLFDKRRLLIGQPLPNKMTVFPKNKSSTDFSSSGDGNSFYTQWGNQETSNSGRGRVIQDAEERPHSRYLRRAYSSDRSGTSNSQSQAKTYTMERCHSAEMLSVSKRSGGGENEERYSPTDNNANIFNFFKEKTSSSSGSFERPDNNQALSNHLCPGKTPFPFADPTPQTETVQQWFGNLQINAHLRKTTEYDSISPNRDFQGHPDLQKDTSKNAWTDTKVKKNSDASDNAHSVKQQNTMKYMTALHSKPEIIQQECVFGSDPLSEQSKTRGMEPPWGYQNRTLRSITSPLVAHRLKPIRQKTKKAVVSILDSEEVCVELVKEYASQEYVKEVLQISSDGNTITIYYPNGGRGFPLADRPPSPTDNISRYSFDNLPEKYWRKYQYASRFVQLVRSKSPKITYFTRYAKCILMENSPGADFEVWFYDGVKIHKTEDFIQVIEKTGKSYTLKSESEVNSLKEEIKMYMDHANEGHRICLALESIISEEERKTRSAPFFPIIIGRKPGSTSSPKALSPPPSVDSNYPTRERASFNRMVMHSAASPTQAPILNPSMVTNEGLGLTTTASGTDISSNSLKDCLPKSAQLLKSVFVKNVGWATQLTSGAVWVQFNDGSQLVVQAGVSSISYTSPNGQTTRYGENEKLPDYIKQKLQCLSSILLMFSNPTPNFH

Aurora kinase B [12] = molecular target: T2, Aurora kinase B; assay: Inhibition of Aurora B kinase in presence of 10 uM ATP
Mus musculus [13] = assay: Inhibition of histone 3 phosphorylation in leukemia xenografted mouse model at 50 mg/kg, ip measured after 4 hrs; format: functional; settings: route intraperitoneal
Outline: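 Leukemia-engrafted mouse model dosed 50 mpk IP. Histone H3 phosphorylation was measured 4 h after the dose as percent inhibition.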

T2 sequence (Q96GD4 whole entry): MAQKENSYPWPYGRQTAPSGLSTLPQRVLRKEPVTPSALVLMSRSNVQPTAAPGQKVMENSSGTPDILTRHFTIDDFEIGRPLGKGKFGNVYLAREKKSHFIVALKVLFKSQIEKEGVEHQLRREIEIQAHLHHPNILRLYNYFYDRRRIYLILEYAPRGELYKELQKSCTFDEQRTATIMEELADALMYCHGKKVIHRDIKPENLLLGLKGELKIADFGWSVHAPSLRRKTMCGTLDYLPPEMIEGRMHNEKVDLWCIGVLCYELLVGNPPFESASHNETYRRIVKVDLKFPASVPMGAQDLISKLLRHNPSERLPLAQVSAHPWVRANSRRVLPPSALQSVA
Chain of Activin receptor type-1-like (P37023 whole entry): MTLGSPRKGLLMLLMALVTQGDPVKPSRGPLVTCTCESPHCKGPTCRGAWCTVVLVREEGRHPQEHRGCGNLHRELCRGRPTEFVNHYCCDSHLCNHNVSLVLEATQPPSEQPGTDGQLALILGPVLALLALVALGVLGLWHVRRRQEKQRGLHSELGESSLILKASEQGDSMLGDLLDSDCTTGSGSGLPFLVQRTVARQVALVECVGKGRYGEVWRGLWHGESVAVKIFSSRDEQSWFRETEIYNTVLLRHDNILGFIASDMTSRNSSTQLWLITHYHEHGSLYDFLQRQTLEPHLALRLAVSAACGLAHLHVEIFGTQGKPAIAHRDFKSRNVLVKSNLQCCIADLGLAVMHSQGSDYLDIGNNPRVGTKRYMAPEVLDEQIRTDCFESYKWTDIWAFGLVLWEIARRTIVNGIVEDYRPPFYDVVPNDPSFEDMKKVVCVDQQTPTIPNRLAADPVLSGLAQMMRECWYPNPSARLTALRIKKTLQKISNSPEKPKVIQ

| Ratio IC50 (Homo sapiens) | IC50 (Aurora kinase A [1]) | IC50 (Aurora kinase B [2]) | Structure (SMILES) | EC15 (NCI-H1299) | also measured |
| --- | --- | --- | --- | --- | --- |
| – | – | – | Nc1n[nH]c2cccc(C(=O)Nc3cccc(CNC(=O)Nc4ccc(F)c(F)c4)c3)c12 | 143 nM | – |
| – | – | – | Nc1nsc2cccc(C(=O)Nc3cccc(CNC(=O)Nc4ccc(C(F)(F)F)cc4)c3)c12 | 18 nM | – |
| – | – | – | Nc1noc2cccc(C(=O)Nc3cccc(CNC(=O)Nc4ccc(F)cc4)c3)c12 | 30 nM | – |
| – | – | – | Nc1ncnn2ccc(C(=O)Nc3cccc(CNC(=O)Nc4cccc(F)c4)c3)c12 | 2 nM | – |
| – | – | – | Cc1ccc(NC(=O)NCc2cccc(NC(=O)c3cccc4onc(N)c34)c2)cc1 | 1 nM | – |
| 347 | 12500 nM | 36 nM | Nc1nsc2cccc(C(=O)Nc3cccc(CNC(=O)Nc4ccc(F)c(F)c4)c3)c12 | 21 nM | – |
| – | > 12500 nM | 450 nM | Nc1noc2cccc(C(=O)Nc3cccc(CC(=O)Nc4cccc(F)c4)c3)c12 | – | – |
| > 227 | > 12500 nM | 55 nM | Nc1noc2cccc(C(=O)Nc3cccc(CNC(=O)Nc4ccccc4F)c3)c12 | 124 nM | – |
| > 26 | > 12500 nM | 480 nM | Nc1noc2cccc(C(=O)Nc3ccc(NC(=O)Nc4ccc(F)cc4)cc3)c12 | – | – |
| – | – | – | Nc1ncnn2ccc(C(=O)Nc3ccc(NC(=O)Nc4ccsc4)cc3)c12 | 6 nM | – |
| 54 | 3180 nM | 59 nM | Nc1noc2cccc(C(=O)Nc3cccc(CNC(=O)Nc4cccc(F)c4)c3)c12 | 3 nM | Vd [3]: 0.54 L/kg; bioavailability [4]: 28%; AUC (Mus musculus [5]): 5 uM.hr/ml; clearance [6]: 8.83 mL/min/kg; half-life [7]: 0.7 h |
| – | – | – | Nc1noc2cccc(C(=O)Nc3cccc(CNC(=O)Nc4ccc(C(F)(F)F)cc4)c3)c12 | 13 nM | Vd [3]: 0.23 L/kg; bioavailability [4]: 77%; AUC (Mus musculus [5]): 61 uM.hr/ml; clearance [6]: 2.17 mL/min/kg; half-life [7]: 1.3 h |
| – | – | – | Nc1ncnn2ccc(C(=O)Nc3cccc(CNC(=O)Nc4ccc(C(F)(F)F)cc4)c3)c12 | 6 nM | – |
| – | > 12500 nM | > 12500 nM | Nc1noc2cccc(C(=O)Nc3cccc(CNC(=O)Cc4cccc(F)c4)c3)c12 | – | – |
| 73 | 12500 nM | 172 nM | Cn1nc(N)c2c(C(=O)Nc3cccc(CNC(=O)Nc4ccc(C(F)(F)F)cc4)c3)cccc21 | – | – |
| – | – | – | Nc1ncnn2ccc(C(=O)Nc3cccc(CNC(=O)Nc4cccc(Cl)c4)c3)c12 | 2 nM | – |
| – | – | – | Cc1cccc(NC(=O)Nc2ccc(NC(=O)c3ccn4ncnc(N)c34)cc2)c1 | 9 nM | – |
| – | – | – | Nc1ncnn2ccc(C(=O)Nc3cccc(CNC(=O)Nc4ccc(Cl)cc4)c3)c12 | 1 nM | – |
| 210 | 3790 nM | 18 nM | Nc1noc2cccc(C(=O)Nc3cccc(CNC(=O)Nc4ccccc4)c3)c12 | 47 nM | – |
| – | – | – | Nc1ncnn2ccc(C(=O)Nc3ccc(NC(=O)NC4CCCC4)cc3)c12 | 15 nM | – |
| – | – | – | Nc1n[nH]c2cccc(C(=O)Nc3cccc(CNC(=O)Nc4cccc(F)c4)c3)c12 | 111 nM | – |
| – | – | 9 nM | Nc1ncnn2ccc(C(=O)Nc3ccc(NC(=O)Nc4cccc(F)c4)cc3)c12 | 3 nM | IC50 (Aurora kinase A [8]): < 3 nM; IC50 [9]: > 10000 nM; IC50 [10]: > 10000 nM; IC50 [11]: < 3 nM; IC50 (Aurora kinase B [12]): < 3 nM |
| – | – | – | Nc1noc2cccc(C(=O)Nc3cccc(CNC(=O)Nc4ccc(Cl)cc4)c3)c12 | 12 nM | – |
| 2.4 | 88 nM | 36 nM | Nc1ncnn2ccc(C(=O)Nc3ccc(NC(=O)Nc4ccc(F)cc4)cc3)c12 | 16 nM | – |
| – | – | – | Cc1ccc(NC(=O)NCc2cccc(NC(=O)c3ccn4ncnc(N)c34)c2)cc1 | 1 nM | – |
| – | – | – | Nc1nsc2cccc(C(=O)Nc3cccc(CNC(=O)Nc4cccc(F)c4)c3)c12 | 18 nM | – |
| > 89 | > 12500 nM | 140 nM | Nc1noc2cccc(C(=O)Nc3ccc(NC(=O)Nc4ccc(Cl)cc4)cc3)c12 | – | – |
| 696 | 4780 nM | 7 nM | Nc1noc2cccc(C(=O)Nc3cccc(CNC(=O)Nc4ccc(F)c(F)c4)c3)c12 | 15 nM | Vd [3]: 0.96 L/kg; bioavailability [4]: 31%; inhibition in vivo at 50 mg/kg (Mus musculus [13]): 87%; AUC (Mus musculus [5]): 8 uM.hr/ml; clearance [6]: 6.5 mL/min/kg; half-life [7]: 1.7 h |
